From article PMC7328899 (Nature cancer, 2020)

Assays:
[1] = test system: LS1034 colorectal cancer cells; assay: Cellular viability assay; type: cell-based; details: Homo sapiens, LS-1034
Method in brief: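 LS1034 cells were grown in RPMI with 10% heat-inactivated FBS and 1% penicillin-streptomycin, and tested mycoplasma-negative. They were seeded at 2000 cells/well and digitally dispensed with compound the next day. Exposure was 5 days. CellTiter-Glo luminescence was read, replicate wells were averaged and normalized to vehicle, and dose curves were fitted.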

ABCB1 = ABCB1 (Homo sapiens, UniProt P08183); assay: ABCB1 activity assays; type: cell-based; details: MDR1-MDCK cells; calcein AM and loperamide transport assays
Sequence of ABCB1 (P08183 whole entry): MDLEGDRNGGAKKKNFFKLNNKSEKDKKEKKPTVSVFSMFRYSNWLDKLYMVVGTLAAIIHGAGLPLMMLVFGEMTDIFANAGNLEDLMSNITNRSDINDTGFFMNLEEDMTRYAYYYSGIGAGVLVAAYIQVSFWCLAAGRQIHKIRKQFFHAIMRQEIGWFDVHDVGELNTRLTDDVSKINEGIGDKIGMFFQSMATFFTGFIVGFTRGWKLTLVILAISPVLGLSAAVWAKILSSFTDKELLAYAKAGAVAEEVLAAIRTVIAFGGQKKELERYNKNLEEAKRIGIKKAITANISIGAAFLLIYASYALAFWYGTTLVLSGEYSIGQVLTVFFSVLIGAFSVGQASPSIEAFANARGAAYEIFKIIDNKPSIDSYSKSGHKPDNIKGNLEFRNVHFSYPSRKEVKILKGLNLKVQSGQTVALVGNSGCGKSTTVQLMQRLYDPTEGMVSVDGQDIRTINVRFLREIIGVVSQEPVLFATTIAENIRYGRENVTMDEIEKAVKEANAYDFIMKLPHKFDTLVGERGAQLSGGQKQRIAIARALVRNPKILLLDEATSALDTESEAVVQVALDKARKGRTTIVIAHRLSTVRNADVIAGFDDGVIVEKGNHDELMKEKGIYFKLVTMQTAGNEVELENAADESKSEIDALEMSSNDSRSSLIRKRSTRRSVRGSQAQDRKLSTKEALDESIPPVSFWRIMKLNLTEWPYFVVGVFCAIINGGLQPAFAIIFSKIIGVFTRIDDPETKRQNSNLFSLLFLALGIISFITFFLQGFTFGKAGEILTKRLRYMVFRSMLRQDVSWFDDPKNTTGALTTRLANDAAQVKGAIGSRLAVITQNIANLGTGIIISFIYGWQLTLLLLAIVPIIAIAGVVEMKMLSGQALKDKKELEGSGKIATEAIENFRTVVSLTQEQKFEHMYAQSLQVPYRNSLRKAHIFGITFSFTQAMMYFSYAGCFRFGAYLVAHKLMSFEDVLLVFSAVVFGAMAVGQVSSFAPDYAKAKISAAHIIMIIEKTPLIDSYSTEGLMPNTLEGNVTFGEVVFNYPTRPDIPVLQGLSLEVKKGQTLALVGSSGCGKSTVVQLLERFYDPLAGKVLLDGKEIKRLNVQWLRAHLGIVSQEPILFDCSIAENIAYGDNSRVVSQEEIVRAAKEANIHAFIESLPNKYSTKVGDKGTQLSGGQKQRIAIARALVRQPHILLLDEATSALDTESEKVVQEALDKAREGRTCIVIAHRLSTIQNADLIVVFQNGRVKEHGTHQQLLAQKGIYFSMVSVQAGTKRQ
Method in brief: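 Calcein AM efflux assay: MDR1-MDCK (MDCKII) cells incubated with test compound and calcein AM; fluorescence read-out expressed as percent ABCB1 inhibition, mean of 3 replicates. Transport assay: loperamide added to the apical side of an MDR1-MDCK monolayer and basolateral transport quantified over 60 minutes, with test compound or verapamil positive control.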

[2] = test system: Kuramochi ovarian cancer cell line; assay: Viability of Kuramochi wild type and ABCB1-overexpressing cells; type: cell-based, human; details: low-expressing, tepoxalin-insensitive cell line (Kuramochi), 8 days
Method in brief: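 Kuramochi ovarian cancer cells, wild-type or ABCB1-overexpressing, were grown in RPMI with 10% FBS and seeded at 2000 cells/well. Compound was added the next day and cells were treated for 8 days. Viability was read by CellTiter-Glo luminescence, normalized to vehicle, and reported as the mean of 3 independently treated wells with SD.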

SF295 glioma cell line = assay: Viability of SF295 cells with and without MTF1 knockout; type: cell-based, human; details: for change of drug sensitivity after MTF1 knockout: SF295 cells, CRISPR/Cas9 MTF1 knockout vs control
Method in brief: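 SF295 glioma cells: wild-type, Cas9 with GFP sgRNA, or Cas9 with MTF1 sgRNAs. Knockout was confirmed by NGS indel assay and loss of MTF1 target gene expression by RNA-seq. Cells were seeded at 2000 cells/well and dosed the next day. CellTiter-Glo viability was normalized to vehicle and reported as the mean of 3 independently treated wells with SD.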

PDE3A-SLFN12 = details: cited from earlier work
OVISE cells = assay: Viability of OVISE cells with and without SLC26A2 knockout; type: cell-based, human; details: CRISPR/Cas9 SLC26A2 knockout
Method in brief: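 OVISE cells were grown in RPMI with 10% FBS and used with or without CRISPR/Cas9 SLC26A2 knockout; GFP sgRNA served as the non-targeting control. Indel frequency at the cut sites was checked by NGS. Cells were seeded at 2000 cells/well and dosed the next day. CellTiter-Glo viability was normalized to vehicle and reported as the mean of three independently treated wells with SD.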

[3] = test system: LS1034 and REC1 cell lines; assay: Drug synergy/antagonism assays, LS1034 and REC1; type: cell-based, human
Method in brief: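 LS1034 or REC1 cells received a dose-response matrix of test compound with paclitaxel, and viability was read by CellTiter-Glo. Signals were normalized to the median of DMSO wells on each plate. Bliss synergy scores were estimated across all dose combinations with default baseline correction. The value is the score with highest magnitude across combinations (max synergy).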

[4] = test system: ABCB1-expressing cancer cells; assay: Viability of ABCB1-expressing cancer cells; type: cell-based, human; details: compared with tepoxalin
[5] = test system: LS1034 colon cancer cell lines with and without ABCB1 knockout
LS1034 cells = assay: Tepoxalin drug synergy/antagonism assay, LS1034; type: cell-based, human; details: LS1034, 5 days, tepoxalin doses above ~5 μM

COc1ccc(-n2nc(CCC(=O)N(C)O)cc2-c2ccc(Cl)cc2)cc1 [tepoxalin]
IC50 [1]: 3.8 µM
ABCB1 inhibition (ABCB1): inhibit ABCB1 at high concentrations
change of drug sensitivity after ABCB1 overexpression [2]: increased drug sensitivity

CCN(CC)C(=S)SSC(=S)N(CC)CC [disulfiram]
effect of copper chelator tetrathiomolybdate (TTM) on the increased sensitivity (SF295 glioma cell line; SF295 MTF1 knockout cells, co-treatment with 1 μM TTM): completely reversed
change of drug sensitivity after MTF1 knockout (SF295 glioma cell line): increased sensitivity

COc1cc2c(cc1OC)-c1c/c(=N\c3c(C)cc(C)cc3C)n(C)c(=O)n1CC2 [trequinsin]
induction of PDE3A-SLFN12 interaction (PDE3A-SLFN12): does not induce PDE3A-SLFN12 interaction

Cc1occc(=O)c1[O-].Cc1occc(=O)c1[O-].[O]=[V+2] [BMOV, bis(maltolato)oxovanadium(IV)]
sensitivity of cells after SLC26A2 knockout (OVISE cells): resistant

COc1cc2c(cc1OC)CN(CCc1ccc(NC(=O)c3cccc4c(=O)c5cccc(OC)c5[nH]c34)cc1)CC2 [elacridar]
maximum synergy score in combination with paclitaxel [3]: strongly synergistic

COc1cc2c(cc1OC)CN(CCc1ccc(NC(=O)c3cc(OC)c(OC)cc3NC(=O)c3cnc4ccccc4c3)cc1)CC2 [tariquidar]
maximum synergy score in combination with paclitaxel [3]: strongly synergistic

bis(ethylmaltolato)oxovanadium(IV) [BEOV]
sensitivity of cells after SLC26A2 knockout (OVISE cells): resistant

COc1ccc(-n2nc(CCC(=O)O)cc2-c2ccc(Cl)cc2)cc1 [RWJ20142, 3-(5-(4-chlorophenyl)-1-(4-methoxyphenyl)-1H-pyrazol-3-yl)propanoic acid]
inhibition of ABCB1-expressing cancer cells [4]: no inhibition
cell permeability [5]: not cell-permeable

CC(C)C[C@H](NC(=O)[C@H](Cc1ccccc1)NC(=O)c1cnccn1)B(O)O [bortezomib]
change of drug sensitivity after MTF1 knockout (SF295 glioma cell line): did not alter sensitivity

O[C@@H](COc1cccc2ncccc12)CN1CCN([C@@H]2c3ccccc3[C@@H]3[C@H](c4ccccc42)C3(F)F)CC1 [zosuquidar]
Bliss synergy in combination with tepoxalin (LS1034 cells): strong antagonism
